Measurements from ChEMBL document CHEMBL1124311, “Synthesis and antiallergy activity of 4-(diarylhydroxymethyl)-1-[3-(aryloxy)propyl]piperidines and structurally related compounds” (J Med Chem, 1989).
Calls of active or inactive are those of the source. The calls are words filed in the database; no cut-off is given here.

Columns and labels:
[1] = tested on: Rattus norvegicus; test: Oral antiallergy activity in the passive foot anaphylaxis (PFA) model of rat, at a dose of 1.0 (mg/kg); not significantly different from negative control group; type: functional, organism-based
[2] = tested on: Rattus norvegicus; test: Oral antiallergy activity in the passive foot anaphylaxis (PFA) model of rat, at a dose of 10 (mg/kg); Activity equal to positive control group; type: functional, organism-based
[3] = organism: Rattus norvegicus; test: Oral antiallergy activity in the passive foot anaphylaxis (PFA) model of rat, at a dose of 3.16; Activity equal to positive control group; type: functional, organism-based
[4] = organism: Cavia porcellus; test: Oal antiallergy activity in the guinea pig anaphylaxis (GPA) model, at a pretreatment time of 24 h; type: functional; conditions: read-out: PD50
Procedure, shortened: (§1)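 Fasted, sensitized Dunkin-Hartley guinea pigs, randomized into control (N = 8) and test (N = 4) groups, dosed by gavage at 10 mL/kg in 0.5% Tween 80 in water; theophylline 100 mg/kg po as reference. At the stated pretreatment time, each animal was exposed to aerosolized 1% (w/v) egg albumin at 10 L air/min for up to 5 min. Protection meant no collapse within 5 min. PD50 was calculated by Litchfield–Wilcoxon.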

[5] = organism: Cavia porcellus; test: Oal antiallergy activity in the guinea pig anaphylaxis (GPA) model of, at a pretreatment time of 5 h; type: functional; conditions: read-out: PD50; procedure, shortened: as §1
[6] = molecular target: Histamine H1 receptor (Cavia porcellus, UniProt P31389); test: Inhibitory activity against Tritiated [3H]- mepyramine binding to Histamine H1 receptor in guinea pig cerebral cortex; type: tissue-based
Sequence of Histamine H1 receptor (P31389 whole entry): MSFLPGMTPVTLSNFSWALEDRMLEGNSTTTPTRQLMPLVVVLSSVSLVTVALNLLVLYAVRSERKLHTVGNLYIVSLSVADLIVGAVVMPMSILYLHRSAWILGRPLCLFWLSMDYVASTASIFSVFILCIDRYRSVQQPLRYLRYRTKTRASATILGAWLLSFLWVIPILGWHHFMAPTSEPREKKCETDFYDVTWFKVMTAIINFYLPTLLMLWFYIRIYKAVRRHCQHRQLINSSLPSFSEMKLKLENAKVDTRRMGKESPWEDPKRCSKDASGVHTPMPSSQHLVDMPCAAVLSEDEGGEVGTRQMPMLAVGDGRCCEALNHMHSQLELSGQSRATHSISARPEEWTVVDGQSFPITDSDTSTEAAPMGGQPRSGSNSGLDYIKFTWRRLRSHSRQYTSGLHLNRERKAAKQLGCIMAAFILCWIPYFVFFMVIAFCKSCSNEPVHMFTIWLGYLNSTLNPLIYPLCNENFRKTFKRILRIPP
Procedure, shortened: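 Guinea pig (Dunkin-Hartley) cerebral cortex homogenised in cold 50 mM Na-K phosphate pH 7.5, washed by repeated 48000g spins, membranes resuspended at 30 mL buffer/g wet tissue. Incubated with 1.5 nM (final) [3H]mepyramine for 20 min at 25 °C. Stopped by cold-buffer washing and GF/B filtration, then scintillation counting. Six concentrations (1e-5 to 1e-10 M) in triplicate. IC50 from regression of logit % control binding vs log concentration.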

[7] = tested on: Rattus norvegicus; test: Oral antiallergy activity in the passive foot anaphylaxis (PFA) model of rat, at a dose of 3.16 (mg/kg); - indicates not significantly different from negative control group.; type: functional, organism-based
[8] = tested on: Rattus norvegicus; test: Oral antiallergy activity in the passive foot anaphylaxis (PFA) model of rat, at a dose of 1.0 (mg/kg);not significantly different from negative control group; type: functional, organism-based
[9] = tested on: Rattus norvegicus; test: Oral antiallergy activity in the passive foot anaphylaxis (PFA) model of rat, at a dose of 10 (mg/kg); Activity greater than positive control group; type: functional, organism-based
[10] = tested on: Rattus norvegicus; test: Oral antiallergy activity in the passive foot anaphylaxis (PFA) model of rat, at a dose of 3.16 (mg/kg); Activity between positive and negative control groups; type: functional, organism-based
[11] = organism: Cavia porcellus; test: Oral antiallergy activity in the guinea pig anaphylaxis (GPA) model, at a pretreatment time of 1 h; type: functional; conditions: read-out: PD50; procedure, shortened: as §1
[12] = organism: Cavia porcellus; test: Oral antiallergy activity in the guinea pig anaphylaxis (GPA) model of, at a pretreatment time of 6 h; type: functional; conditions: read-out: PD50; procedure, shortened: as §1
[13] = tested on: Rattus norvegicus; test: Oral antiallergy activity in the passive foot anaphylaxis (PFA) model of rat, at a dose of 10 (mg/kg); not significantly different from negative control group; type: functional, organism-based
[14] = tested on: Rattus norvegicus; test: Oral antiallergy activity in the passive foot anaphylaxis (PFA) model of rat, at a dose of 10 (mg/kg); Not significantly different from negative control group; type: functional, organism-based

Cc1ccc(OCCCN2CCC(C(O)(c3ccc(F)cc3)c3ccc(F)cc3)CC2)cc1
PFA [1]: Activity equal to positive control group
PFA [2]: Activity equal to positive control group
PFA [3]: Activity equal to positive control group

O=c1[nH]c2ccccc2n1CCCN1CCN(C(c2ccccc2)c2ccccc2)CC1 [OXATOMIDE]
ED50 [4]: 10 mg/kg
ED50 [5]: 1 mg/kg
IC50 [6]: 9 nM

OC(c1ccc(F)cc1)(c1ccc(F)cc1)C1CCN(CCCCc2ccccc2)CC1
PFA [7]: Not significantly different from negative control group

CS(=O)(=O)Nc1ccc(OCCCN2CCC(C(O)(c3ccc(F)cc3)c3ccc(F)cc3)CC2)cc1
PFA [8]: Activity between positive and negative control groups
PFA [9]: Activity between positive and negative control groups
PFA [10]: Activity between positive and negative control groups

CC(C)(C)c1ccc(C(O)CCCN2CCC(C(O)(c3ccccc3)c3ccccc3)CC2)cc1 (centres undefined) [TERFENADINE]
ED50 [11]: 1 mg/kg
ED50 [12]: 3.2 mg/kg
PFA [13]: inactive

COc1cc(C(C)=O)ccc1OCCCN1CCC(C(O)c2ccccc2)CC1 (centres undefined)
PFA [14]: Not significantly different from negative control group
